ChEMBL document CHEMBL1140983, “Pyrazoles and pyrazolines as neural and inducible nitric oxide synthase (nNOS and iNOS) potential inhibitors (III)” (Eur J Med Chem, 2008)

Tests used:
[1] = target: Nitric oxide synthase 1 (Rattus norvegicus) (UniProt P29476); experiment: Inhibition of nNOS in Wistar rat striata assessed as conversion of L-[3H]arginine to L-[3H]citrulline at 1 mM by liquid scintillation spectroscopy
Procedure, shortened: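 Male Wistar rats (200–250 g); fresh striata homogenized in Tris buffer (pH 7.6) with protease inhibitors, spun 1000 g 5 min, supernatant used. Incubation: 25 mM Tris, 1 mM DTT, 30 µM H4-biopterin, 10 µM FAD, 0.1 mM CaCl2, 10 µM L-arginine plus 50 nM L-[3H]-arginine; started with NADPH (0.75 mM final) and compound in DMSO (1 mM final), 37 °C 30 min. Dowex-50W separation; NADPH-omitted blank subtracted; mean ± SEM, three experiments in triplicate.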

[2] = target: Nitric oxide synthase, inducible (Rattus norvegicus) (UniProt Q06518); experiment: Inhibition of iNOS in LPS-induced rat lungs assessed as conversion of L-[3H]arginine to L-[3H]citrulline at 1 mM by liquid scintillation spectroscopy
Procedure, shortened: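 iNOS induced by LPS 20 mg/kg i.v. in rats; lungs taken 8 h later, homogenized in ice-cold Tris buffer (pH 7.6) with protease inhibitors, then incubated with 10 mM EDTA to remove nNOS activity. Activity read as [3H]-citrulline from L-[3H]-arginine by the striatal-assay procedure, compound at 1 mM final, 37 °C 30 min; mean ± SEM, three experiments in triplicate.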

Sequence of Nitric oxide synthase 1 (Rattus norvegicus) (P29476 whole entry): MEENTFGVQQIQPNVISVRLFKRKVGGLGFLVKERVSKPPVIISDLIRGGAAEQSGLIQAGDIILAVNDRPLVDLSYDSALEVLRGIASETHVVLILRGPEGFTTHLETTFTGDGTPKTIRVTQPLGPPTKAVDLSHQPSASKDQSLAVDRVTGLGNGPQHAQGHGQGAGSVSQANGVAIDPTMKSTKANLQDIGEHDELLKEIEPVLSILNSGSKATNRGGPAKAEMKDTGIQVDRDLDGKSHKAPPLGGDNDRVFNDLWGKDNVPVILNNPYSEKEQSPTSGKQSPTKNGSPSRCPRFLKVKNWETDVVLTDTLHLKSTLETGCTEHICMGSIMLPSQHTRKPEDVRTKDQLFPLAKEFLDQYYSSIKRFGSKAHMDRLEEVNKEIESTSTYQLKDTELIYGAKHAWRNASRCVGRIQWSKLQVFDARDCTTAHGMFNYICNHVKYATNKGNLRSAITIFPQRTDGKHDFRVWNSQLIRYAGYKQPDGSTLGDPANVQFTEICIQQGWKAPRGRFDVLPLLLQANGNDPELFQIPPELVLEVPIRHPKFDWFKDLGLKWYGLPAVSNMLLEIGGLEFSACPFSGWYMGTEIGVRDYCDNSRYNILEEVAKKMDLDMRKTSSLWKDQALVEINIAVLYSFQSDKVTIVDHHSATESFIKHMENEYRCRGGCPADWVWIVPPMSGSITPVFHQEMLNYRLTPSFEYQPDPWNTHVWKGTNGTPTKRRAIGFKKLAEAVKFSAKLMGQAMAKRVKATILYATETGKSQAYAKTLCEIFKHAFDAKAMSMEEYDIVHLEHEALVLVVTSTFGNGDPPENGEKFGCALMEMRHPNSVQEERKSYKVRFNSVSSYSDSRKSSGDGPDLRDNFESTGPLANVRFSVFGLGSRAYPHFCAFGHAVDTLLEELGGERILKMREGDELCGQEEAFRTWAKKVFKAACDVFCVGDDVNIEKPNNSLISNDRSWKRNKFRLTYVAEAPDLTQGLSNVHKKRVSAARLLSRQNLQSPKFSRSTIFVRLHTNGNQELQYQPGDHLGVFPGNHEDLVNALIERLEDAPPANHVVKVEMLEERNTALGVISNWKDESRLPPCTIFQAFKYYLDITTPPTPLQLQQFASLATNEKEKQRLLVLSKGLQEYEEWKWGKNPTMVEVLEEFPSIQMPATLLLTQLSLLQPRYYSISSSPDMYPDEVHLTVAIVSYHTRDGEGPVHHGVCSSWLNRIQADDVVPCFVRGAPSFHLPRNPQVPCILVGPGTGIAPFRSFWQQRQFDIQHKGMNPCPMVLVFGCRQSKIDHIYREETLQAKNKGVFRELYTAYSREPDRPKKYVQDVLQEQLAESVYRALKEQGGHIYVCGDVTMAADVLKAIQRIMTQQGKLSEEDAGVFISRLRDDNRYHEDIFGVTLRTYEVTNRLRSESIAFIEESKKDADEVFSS
Sequence of Nitric oxide synthase, inducible (Rattus norvegicus) (Q06518 whole entry): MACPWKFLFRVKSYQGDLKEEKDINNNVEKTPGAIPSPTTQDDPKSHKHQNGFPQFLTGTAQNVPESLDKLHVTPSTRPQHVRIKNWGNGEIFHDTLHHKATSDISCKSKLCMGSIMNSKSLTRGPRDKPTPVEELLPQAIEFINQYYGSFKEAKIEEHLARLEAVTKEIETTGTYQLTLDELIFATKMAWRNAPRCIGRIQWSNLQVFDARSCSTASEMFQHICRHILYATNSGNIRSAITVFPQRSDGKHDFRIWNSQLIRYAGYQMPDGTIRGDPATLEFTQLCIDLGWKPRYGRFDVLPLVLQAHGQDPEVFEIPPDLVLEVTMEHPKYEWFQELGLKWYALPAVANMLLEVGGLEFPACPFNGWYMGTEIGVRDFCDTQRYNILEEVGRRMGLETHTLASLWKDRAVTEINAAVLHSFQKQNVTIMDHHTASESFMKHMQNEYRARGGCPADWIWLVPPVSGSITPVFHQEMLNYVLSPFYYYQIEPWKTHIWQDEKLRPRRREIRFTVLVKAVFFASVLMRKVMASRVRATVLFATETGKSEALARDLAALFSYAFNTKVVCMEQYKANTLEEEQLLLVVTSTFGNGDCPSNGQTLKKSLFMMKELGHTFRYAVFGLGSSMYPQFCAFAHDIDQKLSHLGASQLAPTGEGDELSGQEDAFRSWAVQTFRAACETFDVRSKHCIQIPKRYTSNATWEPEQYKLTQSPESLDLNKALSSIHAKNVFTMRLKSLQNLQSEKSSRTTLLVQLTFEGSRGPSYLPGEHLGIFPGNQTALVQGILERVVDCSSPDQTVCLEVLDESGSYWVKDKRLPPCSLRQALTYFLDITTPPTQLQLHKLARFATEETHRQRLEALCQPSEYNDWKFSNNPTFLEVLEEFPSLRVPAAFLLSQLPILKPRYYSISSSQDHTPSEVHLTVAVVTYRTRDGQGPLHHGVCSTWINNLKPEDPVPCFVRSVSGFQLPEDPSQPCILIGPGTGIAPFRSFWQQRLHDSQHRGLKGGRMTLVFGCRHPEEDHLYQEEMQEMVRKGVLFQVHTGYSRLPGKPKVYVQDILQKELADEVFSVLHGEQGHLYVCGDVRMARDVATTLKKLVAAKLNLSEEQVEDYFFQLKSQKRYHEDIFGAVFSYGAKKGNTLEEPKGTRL

CCCCN1N=C(C(=O)c2ccccc2N)CC1C(=O)OCC (stereo not drawn)
inhibition [1]: 29.6% | inhibition [2]: 12.2%

CCCCN1N=C(C(=O)c2cc(Cl)ccc2N)CC1C(=O)OCC (stereo not drawn)
inhibition [1]: 38.5% | inhibition [2]: 10.5%

CCOC(=O)c1cc(C(=O)c2cc(OC)ccc2N)nn1CC
inhibition [1]: 20.3% | inhibition [2]: 24.6%

CCOC(=O)C1CC(C(=O)c2cc(Cl)ccc2N)=NN1CC (stereo not drawn)
inhibition [1]: 41.5% | inhibition [2]: 14.7%

CCCCn1nc(C(=O)c2ccccc2N)cc1C(=O)OCC
inhibition [1]: 21.9% | inhibition [2]: 5.4%

CCOC(=O)C1CC(C(=O)c2ccccc2N)=NN1Cc1ccccc1 (stereo not drawn)
inhibition [1]: 28.4% | inhibition [2]: 9.4%

CCOC(=O)c1cc(C(=O)c2ccccc2N)nn1CC
inhibition [1]: 39.5% | inhibition [2]: 12.5%

CCOC(=O)C1CC(C(=O)c2cc(Cl)ccc2N)=NN1 (stereo not drawn)
inhibition [1]: 32.1% | inhibition [2]: 19.1%

CCOC(=O)c1cc(C(=O)c2cc(OC)ccc2N)nn1Cc1ccccc1
inhibition [1]: 19.4% | inhibition [2]: 30.5%

CCOC(=O)C1CC(C(=O)c2cc(OC)ccc2N)=NN1CC (stereo not drawn)
inhibition [1]: 1.7% | inhibition [2]: 17.1%

CCOC(=O)c1cc(C(=O)c2cc(Cl)ccc2N)nn1C
inhibition [1]: 14.5% | inhibition [2]: 7.3%

CCOC(=O)C1CC(C(=O)c2ccccc2N)=NN1CC (stereo not drawn)
inhibition [1]: 22.1% | inhibition [2]: -1.5%

CCOC(=O)C1CC(C(=O)c2ccccc2N)=NN1C (stereo not drawn)
inhibition [1]: -9.8% | inhibition [2]: 12.7%

CCCCN1N=C(C(=O)c2cc(OC)ccc2N)CC1C(=O)OCC (stereo not drawn)
inhibition [1]: -10% | inhibition [2]: 18.6%

CCCCn1nc(C(=O)c2cc(Cl)ccc2N)cc1C(=O)OCC
inhibition [1]: 7.8% | inhibition [2]: 18.7%

CCOC(=O)C1CC(C(=O)c2cc(OC)ccc2N)=NN1Cc1ccccc1 (stereo not drawn)
inhibition [1]: 9.3% | inhibition [2]: 10.5%

CCOC(=O)c1cc(C(=O)c2cc(Cl)ccc2N)nn1Cc1ccccc1
inhibition [1]: 2.7% | inhibition [2]: 50.4%

CCOC(=O)C1CC(C(=O)c2cc(Cl)ccc2N)=NN1C (stereo not drawn)
inhibition [1]: 1.3% | inhibition [2]: 22.9%

CCOC(=O)c1cc(C(=O)c2cc(Cl)ccc2N)nn1CC
inhibition [1]: 35.5% | inhibition [2]: 27.5%

CCOC(=O)c1cc(C(=O)c2ccccc2N)nn1Cc1ccccc1
inhibition [1]: 21.9% | inhibition [2]: 13.5%

CCOC(=O)C1CC(C(=O)c2cc(Cl)ccc2N)=NN1Cc1ccccc1 (stereo not drawn)
inhibition [1]: 18.3% | inhibition [2]: 17.3%

CCOC(=O)C1CC(C(=O)c2cc(OC)ccc2N)=NN1C (stereo not drawn)
inhibition [1]: -7.8% | inhibition [2]: 0.6%

CCCCn1nc(C(=O)c2cc(OC)ccc2N)cc1C(=O)OCC
inhibition [1]: 26.2% | inhibition [2]: 20.5%

CCOC(=O)c1cc(C(=O)c2cc(Cl)ccc2N)n[nH]1
inhibition [1]: 40.2% | inhibition [2]: 12.8%
